According to ChEMBL document CHEMBL1156127, “Synthesis, anticonvulsant activity and 3D-QSAR study of some prop-2-eneamido and 1-acetyl-pyrazolin derivatives of aminobenzothiazole” (Eur J Med Chem, 2010):

Experiments:
Mus musculus [1] = assay: Anticonvulsant activity in ip dosed albino mouse treated 0.5 hrs before PTZ challenge by scPTZ test; format: functional
Method in brief: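 Compound given ip (20–1000 µmol/kg in 0.5% methyl cellulose) 0.5 h before pentylenetetrazole, which was dissolved in 0.9% NaCl and injected subcutaneously in the posterior midline of mice. Onset and severity of convulsions were scored, and ED50 was derived.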

Mus musculus [2] = assay: Anticonvulsant activity in ip dosed albino mouse assessed as absence of hind limb tonic extension after 0.5 hrs by MES test; format: functional, Hindlimb; conditions: for ED50: Mus musculus, albino, Hindlimb, ip, 0.5 h
Method in brief: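 Mice given compound ip at 20–1000 µmol/kg, suspended in 0.5% methyl cellulose/water. Seizure induced 0.5 h later by electroconvulsometer, 50 mA, 60 cycle alternating current, 0.25 s via ear clip electrodes. Protection is reduced duration or absence of hind limb tonic extension. ED50 from at least three doses giving 10–90% protection.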

Mus musculus [3] = organism: Mus musculus; assay: Protection index, ratio of TD50 to ED50 by MES test for albino mouse; format: functional
Method in brief: (§1)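 Mice were trained on a 3.2 cm rod turning at 6 rpm, then dosed ip at 20–1000 µmol/kg and tested at 0.5 h. […] PI = TD50/ED50, with ED50 from the MES test.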

Mus musculus [4] = assay: Behavioral effect in albino mouse assessed as change in locomotor activity during 10 mins at 100 umol/kg, ip after 0.5 hrs; format: functional
Method in brief: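 Mouse activity counted by actophotometer for 10 min 24 h before dosing, then again 0.5 h after 100 µmol/kg ip. % change = 100 − [(post × 100)/pre]. N = 6, mean ± SEM, Student's t test at p < 0.05.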

Rattus norvegicus [5] = assay: CNS toxicity in albino rat assessed as duration of immobility at 100 umol/kg, ip after 0.5 hrs by Porsolt's swimpool test (Rvb= 113 +/- 3.1); conditions: in vivo
[6] = Neurotoxicity in ip dosed albino mouse during 1 min by rotarod test; format: toxicity, organism-based; conditions: in vivo; method in brief: as §1
Rattus norvegicus [7] = assay: Hepatotoxicity in albino rat assessed as serum SGOT level at 100 umol/kg, ip after 15 days (Rvb= 92.2 +/- 2.78); conditions: in vivo, 360 h
Rattus norvegicus [8] = assay: Hepatotoxicity in albino rat assessed as serum SGPT level at 100 umol/kg, ip after 15 days (Rvb= 35.4 +/- 2.68); conditions: in vivo, 360 h
Rattus norvegicus [9] = assay: CNS toxicity in albino rat assessed as duration of immobility at 100 umol/kg, ip after 0.5 hrs by Porsolt's swimpool test (Rvb= 87 +/- 1.5); conditions: in vivo
Rattus norvegicus [10] = assay: CNS toxicity in albino rat assessed as duration of immobility at 100 umol/kg, ip after 0.5 hrs by Porsolt's swimpool test (Rvb= 97 +/- 2.2); conditions: in vivo
Rattus norvegicus [11] = assay: CNS toxicity in albino rat assessed as duration of immobility at 100 umol/kg, ip after 0.5 hrs by Porsolt's swimpool test (Rvb= 128 +/- 2.4); conditions: in vivo

SMILES | ED50 (Mus musculus [1]) [µmol/kg] | pED50 (Mus musculus [2]) | ED50 (Mus musculus [2]) [µmol/kg] | PI (Mus musculus [3]) | Activity (Mus musculus [4]) [%] | Activity (Rattus norvegicus [5]) [s] | TD50 at 1 min [6] [µmol/kg] | Activity (Rattus norvegicus [7]) [U/ml] | Activity (Rattus norvegicus [8]) [U/ml] | Activity (Rattus norvegicus [9]) [s] | Activity (Rattus norvegicus [10]) [s] | Activity (Rattus norvegicus [11]) [s]
COc1ccc(C2CC(Nc3nc4ccc(C)cc4s3)=NN2C(C)=O)cc1O (centres undefined) | 75.6 | 4.13 | 73.9 | 1.99 | 29.5 | 177 | 147 | – | – | – | – | –
CC(=O)N1N=C(Nc2nc3ccc(C)cc3s2)CC1c1ccc(Cl)cc1 (centres undefined) | 27.5 | 4.59 | 25.5 | 4.86 | 35.62 | – | 123 | 93.3 | 33.1 | 91 | – | –
COc1ccc(C2CC(Nc3nc4ccc(C)cc4s3)=NN2C(C)=O)cc1 (centres undefined) | 39.4 | 4.43 | 37.3 | 4.68 | 2.08 | – | 174 | 95.4 | 38.4 | – | 163 | –
CC(=O)N1N=C(Nc2nc3ccc(C)cc3s2)CC1c1ccc(O)cc1 (centres undefined) | 54.3 | 4.3 | 50.2 | 3.14 | 20.94 | – | 157 | 89.6 | 30.2 | – | – | 136
